Assay results from ChEMBL document CHEMBL2380293, “Design, synthesis, and biological evaluation of novel histone deacetylase 1 inhibitors through click chemistry” (Bioorg Med Chem Lett, 2013).
The source made the active and inactive calls. No cut-off for these calls is given here.

Columns and labels:
[1] = target: T1, Histone deacetylase 7 (Homo sapiens) (UniProt Q8WUI4); experiment: Inhibition of human recombinant HDAC7 at 10 uM incubated for 10 mins prior to substrate addition measured after 60 mins by spectrophotometric analysis
T1 sequence (whole entry): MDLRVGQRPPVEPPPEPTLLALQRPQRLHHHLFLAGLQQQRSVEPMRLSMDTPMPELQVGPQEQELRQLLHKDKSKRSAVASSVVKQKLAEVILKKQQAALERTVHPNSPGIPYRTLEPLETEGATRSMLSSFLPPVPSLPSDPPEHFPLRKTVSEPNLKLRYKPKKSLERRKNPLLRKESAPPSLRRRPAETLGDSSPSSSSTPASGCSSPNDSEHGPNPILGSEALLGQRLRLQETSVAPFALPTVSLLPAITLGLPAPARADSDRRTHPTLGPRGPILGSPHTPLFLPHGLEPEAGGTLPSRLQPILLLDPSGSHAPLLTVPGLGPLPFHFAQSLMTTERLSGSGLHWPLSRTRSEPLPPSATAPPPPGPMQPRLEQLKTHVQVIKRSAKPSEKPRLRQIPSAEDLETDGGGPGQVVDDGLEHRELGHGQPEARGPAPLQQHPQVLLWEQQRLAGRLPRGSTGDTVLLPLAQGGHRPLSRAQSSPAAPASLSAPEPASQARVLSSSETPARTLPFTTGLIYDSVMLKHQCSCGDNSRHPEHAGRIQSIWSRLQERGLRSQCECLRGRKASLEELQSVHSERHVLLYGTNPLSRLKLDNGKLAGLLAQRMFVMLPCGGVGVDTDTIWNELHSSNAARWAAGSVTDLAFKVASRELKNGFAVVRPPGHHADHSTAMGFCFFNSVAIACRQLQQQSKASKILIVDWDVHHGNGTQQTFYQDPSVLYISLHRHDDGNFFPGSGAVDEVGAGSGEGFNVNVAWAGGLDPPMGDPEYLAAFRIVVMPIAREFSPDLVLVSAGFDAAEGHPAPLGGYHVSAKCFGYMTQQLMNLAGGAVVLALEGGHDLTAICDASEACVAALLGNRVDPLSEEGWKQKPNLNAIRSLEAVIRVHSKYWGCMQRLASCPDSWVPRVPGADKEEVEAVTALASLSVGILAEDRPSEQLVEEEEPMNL
Outline: (§1)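 Enzyme IC50 values are means of three experiments, with SAHA run as the positive control. Absence of activity was judged at 10 μM.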

Histone deacetylase 1 [2] = target: T2, Histone deacetylase 1 (Homo sapiens, UniProt Q13547); experiment: Inhibition of human recombinant HDAC1 incubated for 10 mins prior to substrate addition measured after 60 mins by spectrophotometric analysis
T2 sequence (Q13547 whole entry): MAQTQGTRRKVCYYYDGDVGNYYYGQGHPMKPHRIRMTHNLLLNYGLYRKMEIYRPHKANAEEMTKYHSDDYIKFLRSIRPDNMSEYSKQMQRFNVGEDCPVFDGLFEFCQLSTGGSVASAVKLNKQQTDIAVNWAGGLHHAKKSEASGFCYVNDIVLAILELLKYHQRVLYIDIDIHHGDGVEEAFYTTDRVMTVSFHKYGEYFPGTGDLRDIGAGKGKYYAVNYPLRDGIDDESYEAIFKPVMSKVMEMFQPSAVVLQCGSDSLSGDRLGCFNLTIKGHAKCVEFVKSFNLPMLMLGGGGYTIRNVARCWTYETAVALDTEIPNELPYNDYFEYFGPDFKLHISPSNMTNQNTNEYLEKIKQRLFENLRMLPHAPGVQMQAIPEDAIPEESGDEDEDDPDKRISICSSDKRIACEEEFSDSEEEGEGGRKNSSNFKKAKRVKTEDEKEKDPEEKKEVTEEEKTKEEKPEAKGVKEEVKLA

DU-145 [3] = experiment: Growth inhibition of human DU145 cells by MTT assay; assay type: functional
A-431 [4] = experiment: Growth inhibition of human A431 cells by MTT assay; assay type: functional
HT-1080 [5] = experiment: Growth inhibition of human HT1080 cells by MTT assay; assay type: functional
Outline: (§2)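 MTT cell growth read-out, with SAHA as the positive control. GI50 values are means of three experiments. 10 μM was the concentration tested for scoring absence of activity.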

A549 [6] = experiment: Growth inhibition of human A549 cells at 10 uM by MTT assay; assay type: functional, cell-based; outline: as §2
BGC-823 [7] = experiment: Growth inhibition of human BGC823 cells by MTT assay; assay type: functional
HeLa [8] = experiment: Growth inhibition of human HeLa cells at 10 uM by MTT assay; assay type: functional, cell-based; outline: as §2
DU-145 [9] = experiment: Growth inhibition of human DU145 cells at 10 uM by MTT assay; assay type: functional, cell-based; outline: as §2
HUVEC [10] = experiment: Growth inhibition of HUVEC at 10 uM by MTT assay; assay type: functional, cell-based; details: Homo sapiens; outline: as §2
A-431 [11] = experiment: Growth inhibition of human A431 cells at 10 uM by MTT assay; assay type: functional, cell-based; outline: as §2
BGC-823 [12] = experiment: Growth inhibition of human BGC823 cells at 10 uM by MTT assay; assay type: functional, cell-based; outline: as §2
HT-1080 [13] = experiment: Growth inhibition of human HT1080 cells at 10 uM by MTT assay; assay type: functional, cell-based; outline: as §2
HUVEC [14] = experiment: Growth inhibition of HUVEC by MTT assay; assay type: functional; details: Homo sapiens
A549 [15] = experiment: Growth inhibition of human A549 cells by MTT assay; assay type: functional
HeLa [16] = experiment: Growth inhibition of human HeLa cells by MTT assay; assay type: functional
Histone deacetylase 1 [17] = target: T2, Histone deacetylase 1; experiment: Inhibition of human recombinant HDAC1 at 10 uM incubated for 10 mins prior to substrate addition measured after 60 mins by spectrophotometric analysis; outline: as §1

inhibition [1] | IC50 (Histone deacetylase 1 [2]) | GI50 (DU-145 [3]) | GI50 (HT-1080 [5]; Homo sapiens, HT-1080) | Compound | growth inhibition (GI) (A549 [6]) | growth inhibition (GI) (HeLa [8]) | growth inhibition (GI) (HUVEC [10]) | growth inhibition (GI) (BGC-823 [12]) | also measured
inactive | 1050 nM | – | – | Cc1ccccc1Cn1cc(CCCCC(=O)NO)nn1 | – | – | – | – | –
inactive | 1850 nM | – | – | COc1ccc(Cn2cc(CCCCC(=O)NO)nn2)cc1 | – | – | – | – | –
inactive | 122 nM | 4490 nM | 7690 nM | O=C(CCCCc1cn(Cc2ccc(Oc3ccccc3)cc2)nn1)NO | inactive | inactive | – | – | GI50 (A-431 [4]): 9030 nM; GI50 (BGC-823 [7]): 7770 nM
inactive | 1360 nM | – | – | O=C(CCCCc1cn(Cc2ccccc2F)nn1)NO | – | – | – | – | –
– | – | – | – | O=C(CCCCCCC(=O)Nc1ccccc1)NO [VORINOSTAT] | – | – | – | – | GI50 (HT-1080 [5]): 4870 nM
inactive | 269 nM | – | 8650 nM | Cc1cc(C)cc(Cn2cc(CCCCC(=O)NO)nn2)c1 | inactive | inactive | inactive | inactive | growth inhibition (GI) (DU-145 [9]): inactive; growth inhibition (GI) (A-431 [11]): inactive
inactive | 396 nM | – | 6650 nM | O=C(CCCCc1cn(Cc2cccc(Br)c2)nn1)NO | inactive | inactive | inactive | inactive | growth inhibition (GI) (DU-145 [9]): inactive; growth inhibition (GI) (A-431 [11]): inactive
inactive | 601 nM | 7200 nM | 7370 nM | CC(C)(C)c1ccc(Cn2cc(CCCCC(=O)NO)nn2)cc1 | inactive | inactive | inactive | inactive | growth inhibition (GI) (A-431 [11]): inactive
inactive | 1600 nM | 7910 nM | – | O=C(CCCCc1cn(Cc2ccc(Br)cc2)nn1)NO | inactive | inactive | – | inactive | growth inhibition (GI) (HT-1080 [13]): inactive; GI50 (A-431 [4]): 15400 nM
inactive | 58 nM | 1190 nM | 3140 nM | O=C(CCCCc1cn(Cc2cccc(-c3ccccc3)c2)nn1)NO | – | – | – | – | GI50 (HUVEC [14]): 1130 nM; GI50 (A-431 [4]): 4650 nM; GI50 (A549 [15]): 1470 nM; GI50 (BGC-823 [7]): 3050 nM; GI50 (HeLa [16]): 3850 nM
inactive | 1220 nM | – | – | O=C(CCCCc1cn(Cc2ccc(F)cc2F)nn1)NO | – | – | – | – | –
inactive | 440 nM | – | – | O=C(CCCCc1cn(Cc2ccc(C(F)(F)F)cc2)nn1)NO | – | – | – | – | –
inactive | 645 nM | – | – | O=C(CCCCc1cn(Cc2ccc(F)cc2)nn1)NO | – | – | – | – | –
inactive | 649 nM | – | 10200 nM | O=C(CCCCc1cn(Cc2ccc(F)c(Cl)c2)nn1)NO | inactive | inactive | inactive | inactive | growth inhibition (GI) (DU-145 [9]): inactive
inactive | 107 nM | 7230 nM | 4610 nM | O=C(CCCCc1cn(Cc2ccc3ccccc3c2)nn1)NO | inactive | inactive | inactive | – | GI50 (A-431 [4]): 5680 nM; GI50 (BGC-823 [7]): 6640 nM
inactive | 3580 nM | – | – | O=C(CCCCc1cn(Cc2ccccc2Br)nn1)NO | inactive | inactive | – | inactive | growth inhibition (GI) (DU-145 [9]): inactive; growth inhibition (GI) (A-431 [11]): inactive; growth inhibition (GI) (HT-1080 [13]): inactive
inactive | 440 nM | – | – | Cc1ccc(Cn2cc(CCCCC(=O)NO)nn2)cc1 | – | – | – | – | –
inactive | 862 nM | – | – | COc1cc(Br)c(Cn2cc(CCCCC(=O)NO)nn2)cc1OC | inactive | inactive | inactive | inactive | growth inhibition (GI) (DU-145 [9]): inactive; growth inhibition (GI) (HT-1080 [13]): inactive; GI50 (A-431 [4]): 17300 nM
inactive | – | – | – | O=C(CCCCc1cn(Cc2c(Br)cc(Br)cc2Br)nn1)NO | – | – | – | – | inhibition (Histone deacetylase 1 [17]): inactive
inactive | 807 nM | – | – | O=C(CCCCc1cn(Cc2ccccc2Cn2cc(CCCCC(=O)NO)nn2)nn1)NO | – | – | – | – | –
inactive | 159 nM | 5620 nM | 9940 nM | COc1ccc(Br)c(Cn2cc(CCCCC(=O)NO)nn2)c1 | inactive | inactive | inactive | inactive | growth inhibition (GI) (A-431 [11]): inactive
inactive | 252 nM | 7890 nM | 8040 nM | COc1cc(Cn2cc(CCCCC(=O)NO)nn2)cc(OC)c1 | inactive | inactive | inactive | inactive | GI50 (A-431 [4]): 6800 nM
inactive | 2210 nM | – | – | O=C(CCCCc1cn(Cc2ccc(Cl)cc2)nn1)NO | – | – | – | – | –
inactive | 701 nM | – | – | N#Cc1ccc(Cn2cc(CCCCC(=O)NO)nn2)cc1 | – | – | – | – | –
inactive | 2570 nM | – | – | O=C(CCCCc1cn(Cc2ccccn2)nn1)NO | – | – | – | – | –
inactive | 1680 nM | – | – | O=C(CCCCc1cn(Cc2ccccc2)nn1)NO | – | – | – | – | –
– | 5130 nM | – | – | O=C(CCCCn1cc(-c2ccccc2)nn1)NO | – | inactive | inactive | inactive | growth inhibition (GI) (DU-145 [9]): inactive; growth inhibition (GI) (A-431 [11]): inactive; growth inhibition (GI) (HT-1080 [13]): inactive; GI50 (A549 [15]): 7690 nM
inactive | 1900 nM | – | – | O=C(CCCCc1cn(Cc2ccc3c(c2)OCO3)nn1)NO | – | – | – | – | –
inactive | 202 nM | 1210 nM | 2690 nM | O=C(CCCCc1cn(Cc2ccc(-c3ccccc3)cc2)nn1)NO | – | – | – | – | GI50 (HUVEC [14]): 5480 nM; GI50 (A-431 [4]): 2990 nM; GI50 (A549 [15]): 2150 nM; GI50 (BGC-823 [7]): 1800 nM; GI50 (HeLa [16]): 3720 nM
inactive | 246 nM | 4060 nM | 10200 nM | O=C(CCCCc1cn(Cc2ccc3ccccc3n2)nn1)NO | inactive | inactive | inactive | inactive | growth inhibition (GI) (A-431 [11]): inactive
